IC50 data for 33 molecules are collected here from ChEMBL document CHEMBL1938258, “Discovery and molecular docking of quinolyl-thienyl chalcones as anti-angiogenic agents targeting VEGFR-2 tyrosine kinase” (Bioorg Med Chem Lett, 2012).

For experiment [1], the target named is Vascular endothelial growth factor receptor 2 (Homo sapiens, UniProt P35968). The experiment is described as follows: Inhibition of VEGFR-2 after 1 hr by fluorescence polarization assay. In a few lines:
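VEGFR kinase protein in a fluorescence polarization tyrosine kinase kit. Buffer was 20 mM HEPES pH 7.4, 5 mM MgCl2, 2 mM MnCl2, Na3VO4, ATP, 200 ng/mL enzyme and 1 ng/mL poly(Glu,Tyr) 4:1. After 1 h the reaction was stopped with 6 mM EDTA. Anti-phosphotyrosine antibody and PTK green tracer were added, and FP was read after 30 min at room temperature.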

The subject of another experiment is HUVEC. The experiment is described as follows: Antiangiogenic activity against VEGF-stimulated HUVEC cells after 72 hrs by BrdU method. Format: functional, cell-based. The following applies: Homo sapiens. In a few lines:
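HUVEC grown overnight at 37 °C, 5% CO2 in 5% FBS medium on type 1 collagen-coated plates. Medium replaced by serum-free medium with graded inhibitor concentrations, then VEGF (10 ng/ml) added 30 min later. Cells incubated a further 72 h, with BrdU present for the last 18–24 h. IC50 taken as K from the fit y = Vmax(1 − x/(K+x)).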

Vascular endothelial growth factor receptor 2, sequence (P35968 whole entry): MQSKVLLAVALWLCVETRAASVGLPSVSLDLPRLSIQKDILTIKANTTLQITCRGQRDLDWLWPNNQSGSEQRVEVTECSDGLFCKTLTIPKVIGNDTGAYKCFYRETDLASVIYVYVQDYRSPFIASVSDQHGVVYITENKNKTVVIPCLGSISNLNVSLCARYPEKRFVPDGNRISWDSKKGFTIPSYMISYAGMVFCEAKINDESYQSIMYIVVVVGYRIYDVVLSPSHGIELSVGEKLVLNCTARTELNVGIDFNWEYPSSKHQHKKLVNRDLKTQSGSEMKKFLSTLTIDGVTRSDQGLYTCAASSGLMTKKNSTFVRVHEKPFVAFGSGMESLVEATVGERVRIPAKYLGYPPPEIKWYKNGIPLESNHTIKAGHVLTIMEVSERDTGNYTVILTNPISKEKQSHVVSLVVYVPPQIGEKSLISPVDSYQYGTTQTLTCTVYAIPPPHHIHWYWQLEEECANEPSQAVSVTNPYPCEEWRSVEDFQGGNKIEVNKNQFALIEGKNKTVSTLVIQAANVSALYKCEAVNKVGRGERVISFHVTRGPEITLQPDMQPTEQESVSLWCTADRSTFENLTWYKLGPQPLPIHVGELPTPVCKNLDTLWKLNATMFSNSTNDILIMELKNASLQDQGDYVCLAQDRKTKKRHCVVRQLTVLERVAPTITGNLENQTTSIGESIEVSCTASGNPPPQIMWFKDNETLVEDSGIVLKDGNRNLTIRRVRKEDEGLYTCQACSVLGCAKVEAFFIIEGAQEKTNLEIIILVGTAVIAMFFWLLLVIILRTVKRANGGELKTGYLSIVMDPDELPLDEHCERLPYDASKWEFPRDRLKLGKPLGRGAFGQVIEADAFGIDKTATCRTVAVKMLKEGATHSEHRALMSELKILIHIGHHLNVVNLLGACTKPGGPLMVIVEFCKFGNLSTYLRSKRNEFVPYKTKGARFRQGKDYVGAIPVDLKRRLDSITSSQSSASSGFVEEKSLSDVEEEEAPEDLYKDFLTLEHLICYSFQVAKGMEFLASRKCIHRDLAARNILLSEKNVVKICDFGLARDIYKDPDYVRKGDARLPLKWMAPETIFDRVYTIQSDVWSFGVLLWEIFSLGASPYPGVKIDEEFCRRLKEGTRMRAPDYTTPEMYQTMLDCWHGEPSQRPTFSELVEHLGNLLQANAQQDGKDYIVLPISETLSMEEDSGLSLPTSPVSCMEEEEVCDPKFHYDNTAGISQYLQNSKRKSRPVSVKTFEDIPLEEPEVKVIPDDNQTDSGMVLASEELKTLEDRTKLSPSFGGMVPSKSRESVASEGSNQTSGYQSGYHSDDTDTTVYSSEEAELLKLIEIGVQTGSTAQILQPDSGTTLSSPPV

With `Cc1csc(C(=O)/C=C/c2cc3cc(C)ccc3nc2Cl)c1`, the IC50 (usually the point on the concentration scale where inhibition reaches its midpoint) in experiment [1] turned out to be 169 nM; in the experiment on HUVEC it was 106 nM. Consider `Cc1ccc2nc(Cl)c(/C=C/C(=O)c3ccsc3)cc2c1`, for which the IC50 in experiment [1] came to 287 nM; in the experiment with HUVEC it was 107 nM. `Cc1ccc2nc(Cl)c(/C=C/C(=O)c3sccc3C)cc2c1`: the concentration for half-maximal inhibition (IC50) was 185 nM in experiment [1] and 127 nM with HUVEC. For the molecule `Cc1ccc2nc(Cl)c(/C=C/C(=O)c3ccc(C)s3)cc2c1`, the half-inhibitory concentration (IC50) was 176 nM in experiment [1] and 128 nM with HUVEC.

On to `Cc1ccc2nc(Cl)c(/C=C/C(=O)c3cc(C)sc3C)cc2c1`, for which the values for the concentration for half-maximal inhibition (IC50) (in experiment [1]; in the experiment with HUVEC) were 453 nM and 229 nM, respectively. On to `Cc1ccc2nc(Cl)c(/C=C/C(=O)c3sccc3Cl)cc2c1`, for which the IC50 in experiment [1] turned out to be 87.1 nM; with HUVEC, 37.5 nM. On the same counts, the results for `Cc1ccc2nc(Cl)c(/C=C/C(=O)c3ccc(Cl)s3)cc2c1` are 107 nM and 59.4 nM. Turning to `Cc1ccc2nc(Cl)c(/C=C/C(=O)c3cc(Cl)sc3Cl)cc2c1`, the IC50 in experiment [1] came out at 81.4 nM; in the experiment on HUVEC it was 26.2 nM. As for `Cc1ccc2nc(Cl)c(/C=C/C(=O)c3sccc3Br)cc2c1`, the IC50 in experiment [1] amounted to 129 nM; in the experiment with HUVEC, 61.9 nM.

For `Cc1ccc2nc(Cl)c(/C=C/C(=O)c3ccc(Br)s3)cc2c1`, the IC50 worked out at 113 nM in experiment [1] and 88.4 nM in the experiment on HUVEC. For `Cc1ccc2nc(Cl)c(/C=C/C(=O)c3ccc(I)s3)cc2c1`, the IC50 was found to be 154 nM in experiment [1] and 129 nM with HUVEC. On the same counts, the results for `Cc1ccc2cc(/C=C/C(=O)c3ccsc3)c(Cl)nc2c1` are 208 nM and 107 nM.

Turning to `Cc1ccc2cc(/C=C/C(=O)c3sccc3C)c(Cl)nc2c1`, the results for the half-inhibitory concentration (IC50) (in experiment [1]; in the experiment on HUVEC) were 157 nM and 124 nM, respectively. With `Cc1csc(C(=O)/C=C/c2cc3ccc(C)cc3nc2Cl)c1`, the IC50 in experiment [1] turned out to be 139 nM; in the experiment on HUVEC it was 98.9 nM. Consider `Cc1ccc2cc(/C=C/C(=O)c3ccc(C)s3)c(Cl)nc2c1`, for which the IC50 was determined as 130 nM in experiment [1] and 102 nM in the experiment with HUVEC. The like results for `Cc1ccc2cc(/C=C/C(=O)c3cc(C)sc3C)c(Cl)nc2c1` were, in that order, 561 nM and 294 nM. On to `Cc1ccc2cc(/C=C/C(=O)c3sccc3Cl)c(Cl)nc2c1`, for which the results for the IC50 (in experiment [1]; with HUVEC) were 82.7 nM and 34 nM, respectively. As to `Cc1ccc2cc(/C=C/C(=O)c3ccc(Cl)s3)c(Cl)nc2c1`, the IC50 in experiment [1] came to 92.2 nM; in the experiment with HUVEC, 49.5 nM. `Cc1ccc2cc(/C=C/C(=O)c3cc(Cl)sc3Cl)c(Cl)nc2c1`: the concentration for half-maximal inhibition (IC50) in experiment [1] turned out to be 73.4 nM; with HUVEC, 21.8 nM. For the molecule `Cc1ccc2cc(/C=C/C(=O)c3sccc3Br)c(Cl)nc2c1`, the results for the IC50 (in experiment [1]; in the experiment on HUVEC) were 112 nM and 61.9 nM, respectively. On to `Cc1ccc2cc(/C=C/C(=O)c3ccc(Br)s3)c(Cl)nc2c1`, for which the concentration for half-maximal inhibition (IC50) in experiment [1] came to 104 nM; in the experiment on HUVEC, 83.6 nM. On to `Cc1ccc2cc(/C=C/C(=O)c3ccc(I)s3)c(Cl)nc2c1`, for which the half-inhibitory concentration (IC50) was 148 nM in experiment [1] and 135 nM in the experiment on HUVEC. Regarding `Cc1cccc2cc(/C=C/C(=O)c3ccsc3)c(Cl)nc12`, the values for the half-inhibitory concentration (IC50) (in experiment [1]; with HUVEC) were 389 nM and 291 nM, respectively.

Consider `Cc1ccsc1C(=O)/C=C/c1cc2cccc(C)c2nc1Cl`, for which the IC50 in experiment [1] worked out at 267 nM; in the experiment with HUVEC, 189 nM. `Cc1csc(C(=O)/C=C/c2cc3cccc(C)c3nc2Cl)c1`: the IC50 in experiment [1] is 233 nM; in the experiment with HUVEC, 153 nM. For `Cc1ccc(C(=O)/C=C/c2cc3cccc(C)c3nc2Cl)s1`, the half-maximal inhibitory concentration (IC50) in experiment [1] came out at 262 nM; with HUVEC it was 145 nM. Consider `Cc1cc(C(=O)/C=C/c2cc3cccc(C)c3nc2Cl)c(C)s1`, for which, in experiment [1], the concentration for half-maximal inhibition (IC50) is above 1000 nM.

`Cc1cccc2cc(/C=C/C(=O)c3sccc3Cl)c(Cl)nc12`: the IC50 in experiment [1] is 130 nM; in the experiment with HUVEC, 91.5 nM. `Cc1cccc2cc(/C=C/C(=O)c3ccc(Cl)s3)c(Cl)nc12`: the IC50 in experiment [1] came out at 189 nM; with HUVEC it was 116 nM.

On to `Cc1cccc2cc(/C=C/C(=O)c3cc(Cl)sc3Cl)c(Cl)nc12`, for which the IC50 in experiment [1] is 358 nM; with HUVEC, 295 nM. With `Cc1cccc2cc(/C=C/C(=O)c3sccc3Br)c(Cl)nc12`, the concentration for half-maximal inhibition (IC50) in experiment [1] is 313 nM; with HUVEC it was 187 nM.

Turning to `Cc1cccc2cc(/C=C/C(=O)c3ccc(Br)s3)c(Cl)nc12`, the concentration for half-maximal inhibition (IC50) was found to be 367 nM in experiment [1] and 243 nM with HUVEC. Regarding `Cc1cccc2cc(/C=C/C(=O)c3ccc(I)s3)c(Cl)nc12`, the IC50 in experiment [1] came to 482 nM; in the experiment on HUVEC, 284 nM.
